Laboratory results taken from ChEMBL document CHEMBL2010649, “Metacridamides A and B, macrocycles from conidia of the entomopathogenic fungus Metarhizium acridum” (J Nat Prod, 2012).
The source made the active and inactive calls. The calls are words filed in the database; no cut-off is given here.

What was measured:
Colletotrichum acutatum = experiment: Antimicrobial activity against Colletotrichum acutatum at 100 ug/disk measured every 24 hrs for 4 days by disk diffusion assay; type: functional, organism-based
Summary of the method: (§1)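 Fungi grown on potato dextrose agar. Plates spread with 0.6 mL conidial suspension (ca. 1×10^6 conidia/mL H₂O) and dried 1 h. Sample applied in 10 μL MeOH to 7-mm paper disks, air-dried 1 h, placed on plates. Zones of inhibition read every 24 h for 4 days. Filipin 10 μg/disk positive control; MeOH 10 μL/disk negative control.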

[1] = Cytotoxicity against human HepG2/C3A cells after 72 hrs by XTT assay; type: functional, cell-based
Summary of the method: (§2)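 Cell viability measured by XTT cell proliferation kit (XTT Cell Proliferation Kit II) on Caco-2, MCF-7 and HepG2/C3A lines; IC50 values derived.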

Bacillus cereus = experiment: Antimicrobial activity against Bacillus cereus at 100 ug/disk measured every 24 hrs for 4 days by disk diffusion assay; type: functional, organism-based
Summary of the method: (§3)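 Bacteria grown on nutrient agar. Plates spread with 0.6 mL of a 24 h nutrient-broth culture and dried 1 h. Sample applied in 10 μL MeOH to 7-mm paper disks, air-dried 1 h, placed on plates. Zones of inhibition read every 24 h for 4 days. Tetracycline 10 μg/disk positive control; MeOH 10 μL/disk negative control.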

Botrytis cinerea = experiment: Antimicrobial activity against Botrytis cinerea at 100 ug/disk measured every 24 hrs for 4 days by disk diffusion assay; type: functional, organism-based; summary of the method: as §1
Aedes aegypti = experiment: Insecticidal activity against Aedes aegypti larvae at 100 ug/ml; type: functional, organism-based
Caco-2 [2] = experiment: Cytotoxicity against human Caco2 cells after 72 hrs by XTT assay; type: functional, cell-based; settings: Caco-2, 72 h; summary of the method: as §2
MCF7 [3] = experiment: Cytotoxicity against human MCF7 cells after 72 hrs by XTT assay; type: functional, cell-based; settings: MCF7, 72 h; summary of the method: as §2
Drosophila melanogaster = experiment: Insecticidal activity against Drosophila melanogaster at 100 ug; type: functional, organism-based
Escherichia coli = experiment: Antimicrobial activity against Escherichia coli at 100 ug/disk measured every 24 hrs for 4 days by disk diffusion assay; type: functional, organism-based; summary of the method: as §3
Beauveria bassiana = experiment: Antimicrobial activity against Beauveria bassiana ARSF 8354 at 100 ug/disk measured every 24 hrs for 4 days by disk diffusion assay; type: functional; summary of the method: as §1
Caco-2 [4] = experiment: Cytotoxicity against human Caco2 cells at 100 uM after 72 hrs by XTT assay; type: functional, cell-based
MCF7 [5] = experiment: Cytotoxicity against human MCF7 cells at 100 uM after 72 hrs by XTT assay; type: functional, cell-based

Row | Structure (SMILES) | inhibition zone (IZ) (Colletotrichum acutatum) | IC50 [1] [µM] | inhibition zone (IZ) (Bacillus cereus) | inhibition zone (IZ) (Botrytis cinerea) | Activity (Aedes aegypti) | IC50 (Caco-2 [2]) [µM] | IC50 (MCF7 [3]) [µM] | Activity (Drosophila melanogaster) | inhibition zone (IZ) (Escherichia coli) | inhibition zone (IZ) (Beauveria bassiana) | Activity (Caco-2 [4]) | Activity (MCF7 [5])
1 | CC[C@H](C)C[C@H](C)[C@H]1OC(=O)[C@H](Cc2ccccc2)NC(=O)/C(C)=C/[C@H](C)[C@@H](O)/C(C)=C/[C@H](C)[C@H](OC(C)=O)/C(C)=C/[C@@H]1C [METACRIDAMIDE A] | inactive | 10.8 | inactive | inactive | inactive | 6.2 | 11 | inactive | inactive | inactive | – | –
2 | CC[C@H](C)C[C@H](C)[C@H]1OC(=O)[C@H](Cc2ccccc2)NC(=O)/C(C)=C/[C@H](C)[C@@H](O)/C(C)=C/[C@H](C)[C@H](O)/C(C)=C\[C@@H]1C [METACRIDAMIDE B] | – | 18.2 | – | – | – | – | – | – | – | – | inactive | inactive
